The source made the active and inactive calls. No cut-off for these calls is given here.
Key:
[1] = target: T1, Fatty-acid amide hydrolase 1 (Homo sapiens) (UniProt O00519); assay: Inhibition of human FAAH using [ethanolamine 1-3H] substrate assessed as radioactivity at 10 uM by liquid scintillation counting analysis
T1 sequence (whole entry): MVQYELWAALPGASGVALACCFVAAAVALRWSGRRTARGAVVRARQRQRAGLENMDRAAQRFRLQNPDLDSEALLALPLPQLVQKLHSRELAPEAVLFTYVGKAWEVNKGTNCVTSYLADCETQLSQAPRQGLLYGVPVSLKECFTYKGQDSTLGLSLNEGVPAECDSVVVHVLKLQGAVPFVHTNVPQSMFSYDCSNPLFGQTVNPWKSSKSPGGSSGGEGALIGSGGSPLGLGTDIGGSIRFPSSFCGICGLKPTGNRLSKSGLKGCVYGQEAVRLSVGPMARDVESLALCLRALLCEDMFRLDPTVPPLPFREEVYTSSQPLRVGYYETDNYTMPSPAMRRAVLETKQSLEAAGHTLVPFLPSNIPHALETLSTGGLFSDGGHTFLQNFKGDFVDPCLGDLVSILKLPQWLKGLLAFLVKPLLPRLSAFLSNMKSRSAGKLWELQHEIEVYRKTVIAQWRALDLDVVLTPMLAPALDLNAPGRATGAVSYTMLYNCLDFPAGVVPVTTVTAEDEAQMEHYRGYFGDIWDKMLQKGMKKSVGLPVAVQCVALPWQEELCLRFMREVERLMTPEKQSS
Procedure, shortened: (§1)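 Human recombinant enzyme screened at a single test concentration; percent inhibition is the mean of two independent experiments, each run in duplicate.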

[2] = target: T2, Monoglyceride lipase (Homo sapiens, UniProt Q99685); assay: Inhibition of human recombinant MAGL using 2-arachidonoylglycerol substrate assessed as arachidonic acid by HPLC analysis
T2 sequence (Q99685 whole entry): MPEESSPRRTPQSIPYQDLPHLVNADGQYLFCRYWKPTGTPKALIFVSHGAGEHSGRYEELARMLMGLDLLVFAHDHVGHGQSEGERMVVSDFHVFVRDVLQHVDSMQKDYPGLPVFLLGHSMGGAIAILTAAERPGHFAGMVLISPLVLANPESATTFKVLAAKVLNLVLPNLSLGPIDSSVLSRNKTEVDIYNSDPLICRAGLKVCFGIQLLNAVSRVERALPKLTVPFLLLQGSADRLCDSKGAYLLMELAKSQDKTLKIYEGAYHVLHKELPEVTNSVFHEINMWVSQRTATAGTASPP

[3] = target: T3, Monoglyceride lipase (Homo sapiens) (UniProt Q99685); assay: Inhibition of human recombinant MAGL using 2-arachidonoylglycerol substrate assessed as arachidonic acid at 10 uM by HPLC analysis; procedure, shortened: as §1
T3 sequence (whole entry): T2 sequence (Q99685 whole entry)

[4] = target: Cannabinoid receptor 2 (Homo sapiens) (UniProt P34972); assay: Agonist activity at human cannabinoid CB2 receptor introduced into CHO cells assessed as [35S]GTPgammaS binding relative to control; format: functional, cell-based
Cannabinoid receptor 2 (Homo sapiens), sequence (P34972 whole entry): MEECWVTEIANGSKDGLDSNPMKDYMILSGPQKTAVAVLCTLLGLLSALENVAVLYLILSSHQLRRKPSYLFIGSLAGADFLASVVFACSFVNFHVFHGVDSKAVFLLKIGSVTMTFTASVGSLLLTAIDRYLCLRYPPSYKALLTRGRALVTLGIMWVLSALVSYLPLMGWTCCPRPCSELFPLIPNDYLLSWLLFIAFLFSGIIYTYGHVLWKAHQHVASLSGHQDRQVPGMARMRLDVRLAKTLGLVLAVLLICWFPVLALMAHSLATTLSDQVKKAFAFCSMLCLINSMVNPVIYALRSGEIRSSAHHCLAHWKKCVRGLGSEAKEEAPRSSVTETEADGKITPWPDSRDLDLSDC
Procedure, shortened: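 [35S]GTPγS binding in membranes from CHO cells expressing hCB2R, test compound alone. Read-out is % of basal binding, mean (range), n = 2.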

[5] = target: T4, Fatty-acid amide hydrolase 1 (Homo sapiens, UniProt O00519); assay: Inhibition of human FAAH using [ethanolamine 1-3H] substrate assessed as radioactivity by liquid scintillation counting analysis
T4 sequence (O00519 whole entry): T1 sequence (whole entry)

[6] = target: T2, Monoglyceride lipase; assay: Reversible inhibition of human recombinant MAGL using 2-arachidonoylglycerol substrate assessed as arachidonic acid after 90 mins by HPLC analysis
[7] = target: T2, Monoglyceride lipase; assay: Reversible inhibition of human recombinant MAGL using 2-arachidonoylglycerol substrate assessed as arachidonic acid after 10 mins by HPLC analysis
[8] = target: T5, Lysophosphatidylserine lipase ABHD12 (Homo sapiens) (UniProt Q8N2K0); assay: Inhibition of human ABHD12 containing pCMV6-XL4-hABHD12 transfected into HEK293 cells at 10 uM; format: cell-based
T5 sequence (whole entry): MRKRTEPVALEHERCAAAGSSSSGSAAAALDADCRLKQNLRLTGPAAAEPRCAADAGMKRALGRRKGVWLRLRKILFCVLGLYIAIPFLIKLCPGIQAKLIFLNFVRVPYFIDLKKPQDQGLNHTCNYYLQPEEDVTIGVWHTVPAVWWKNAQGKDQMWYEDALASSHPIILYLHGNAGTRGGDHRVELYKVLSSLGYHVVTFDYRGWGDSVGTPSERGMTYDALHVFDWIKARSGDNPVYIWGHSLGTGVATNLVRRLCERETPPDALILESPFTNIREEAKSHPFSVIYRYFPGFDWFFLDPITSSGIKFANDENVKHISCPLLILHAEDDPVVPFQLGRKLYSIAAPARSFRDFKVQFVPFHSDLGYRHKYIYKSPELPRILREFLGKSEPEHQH

[9] = target: T2, Monoglyceride lipase; assay: Reversible inhibition of human recombinant MAGL using 2-arachidonoylglycerol substrate assessed as arachidonic acid after 30 mins by HPLC analysis
[10] = target: Histamine H1 receptor (Cavia porcellus, UniProt P31389); assay: Antagonist activity at histamine H1 receptor in guinea pig jejunum assessed as reduction in histamine-induced contractions; settings: read-out: pA2 (converted)
Histamine H1 receptor, sequence (P31389 whole entry): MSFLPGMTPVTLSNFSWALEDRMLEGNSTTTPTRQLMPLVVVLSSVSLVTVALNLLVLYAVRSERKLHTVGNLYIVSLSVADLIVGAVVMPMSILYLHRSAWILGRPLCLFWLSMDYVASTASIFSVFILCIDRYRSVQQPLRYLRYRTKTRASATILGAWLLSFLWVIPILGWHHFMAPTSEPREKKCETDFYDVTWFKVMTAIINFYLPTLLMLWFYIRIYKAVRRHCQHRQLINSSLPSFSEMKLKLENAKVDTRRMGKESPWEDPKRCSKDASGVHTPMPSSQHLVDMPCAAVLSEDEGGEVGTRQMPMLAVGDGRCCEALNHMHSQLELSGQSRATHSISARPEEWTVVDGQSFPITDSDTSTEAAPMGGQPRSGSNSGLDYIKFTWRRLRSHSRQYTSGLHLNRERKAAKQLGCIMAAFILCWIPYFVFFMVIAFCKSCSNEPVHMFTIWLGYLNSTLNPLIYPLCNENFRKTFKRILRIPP

[11] = target: T6, Monoacylglycerol lipase ABHD6 (Homo sapiens, UniProt Q9BV23); assay: Inhibition of human ABHD6 containing pCMV6-AC-hABHD6 transfected into HEK293 cells; format: cell-based
T6 sequence (Q9BV23 whole entry): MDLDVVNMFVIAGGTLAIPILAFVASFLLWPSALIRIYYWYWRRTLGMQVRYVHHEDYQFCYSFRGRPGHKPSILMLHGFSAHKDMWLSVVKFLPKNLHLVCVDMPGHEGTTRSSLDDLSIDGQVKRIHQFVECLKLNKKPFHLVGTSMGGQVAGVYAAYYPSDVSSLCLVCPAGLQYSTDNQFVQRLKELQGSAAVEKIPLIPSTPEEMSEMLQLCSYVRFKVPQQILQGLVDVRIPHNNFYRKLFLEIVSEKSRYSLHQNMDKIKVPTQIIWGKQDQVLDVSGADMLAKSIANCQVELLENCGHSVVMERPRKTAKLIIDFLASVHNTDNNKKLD

[12] = target: Cannabinoid receptor 1 (Rattus norvegicus) (UniProt P20272); assay: Agonist activity at rat cerebellar membrane cannabinoid CB1 receptor assessed as [35S]GTPgammaS binding relative to control; format: functional
Cannabinoid receptor 1 (Rattus norvegicus), sequence (P20272 whole entry): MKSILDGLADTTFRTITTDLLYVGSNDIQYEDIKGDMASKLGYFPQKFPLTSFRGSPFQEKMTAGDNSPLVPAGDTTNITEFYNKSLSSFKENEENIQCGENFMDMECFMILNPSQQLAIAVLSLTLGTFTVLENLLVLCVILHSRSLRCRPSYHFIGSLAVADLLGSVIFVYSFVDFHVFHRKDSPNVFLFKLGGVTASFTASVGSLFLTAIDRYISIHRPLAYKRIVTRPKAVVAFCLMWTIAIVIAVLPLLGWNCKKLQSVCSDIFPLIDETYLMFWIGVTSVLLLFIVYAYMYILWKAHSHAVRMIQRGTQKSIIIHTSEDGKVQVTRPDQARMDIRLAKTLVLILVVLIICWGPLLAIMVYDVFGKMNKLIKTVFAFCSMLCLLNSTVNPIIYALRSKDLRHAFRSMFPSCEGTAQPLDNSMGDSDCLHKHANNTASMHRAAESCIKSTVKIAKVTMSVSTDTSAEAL
Procedure, shortened: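 [35S]GTPγS binding in rat cerebellar membranes, test compound alone at a single concentration. Read-out is % of basal binding, mean (range), n = 2.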

[13] = target: T2, Monoglyceride lipase; assay: Reversible inhibition of human recombinant MAGL using 2-arachidonoylglycerol substrate assessed as arachidonic acid after 60 mins by HPLC analysis
[14] = target: Cannabinoid receptor 1 (Rattus norvegicus) (UniProt P20272); assay: Antagonist activity at rat cerebellar membrane cannabinoid CB1 receptor assessed as HU210-evoked [35S]GTPgammaS binding response relative to control; format: functional; design: scale not given: the % may be the effect or the level left
Procedure, shortened: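 [35S]GTPγS binding in rat cerebellar membranes, test compound co-incubated with HU210 agonist. Expressed as % of the HU210-evoked response, mean (range), n = 2.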

Row | inhibition [1] | inhibition [3] | Structure (SMILES) | IC50 [2] | also measured
1 | inactive | inactive | CN(C(=O)N1CCC(=C2c3ccc(Cl)cc3CCc3cccnc32)CC1)C1CCCCC1 |  | 
2 | 11% | inactive | CCOC(=O)N1CCC(=C2c3ccc(Cl)cc3CCc3cccnc32)CC1 |  | 
3 | 9% | inactive | O=C(NC1CCCCC1)N1CCC(=C2c3ccc(Cl)cc3CCc3cccnc32)CC1 |  | 
4 |  |  | O=C(N1CCC(=C2c3ccc(Cl)cc3CCc3cccnc32)CC1)n1cncn1 | 46 nM | Activity [4]: 101%; IC50 [5]: 7240 nM; IC50 [6]: 309 nM; IC50 [7]: 209 nM; inhibition [8]: inactive; IC50 [9]: 224 nM; Kb [10]: 155 nM; IC50 [11]: 1780 nM; Activity [12]: 90%; IC50 [13]: 257 nM; Activity [14]: 80%
5 | 11% | inactive | CN(C(=O)N1CCC(=C2c3ccc(Cl)cc3CCc3cccnc32)CC1)c1ccccc1 |  | 
6 |  |  | O=C(N1CCC(=C2c3ccccc3C=Cc3ccccc32)CC1)n1cncn1 | 47 nM | IC50 [5]: 6910 nM; inhibition [8]: inactive; Kb [10]: 316 nM; IC50 [11]: 750 nM
7 | 6% | 27% | O=C(Oc1ccc([N+](=O)[O-])cc1)N1CCC(=C2c3ccc(Cl)cc3CCc3cccnc32)CC1 |  | 
8 | 7% | inactive | O=C(N1CCC(=C2c3ccc(Cl)cc3CCc3cccnc32)CC1)n1ccnc1 |  | 
9 |  |  | O=C(N1CCC(C(c2ccc3c(c2)OCO3)c2ccc3c(c2)OCO3)CC1)n1cncn1 | 0.36 nM | 
10 | 12% | 14% | O=[N+]([O-])c1ccc(SC(=S)N2CCC(=C3c4ccc(Cl)cc4CCc4cccnc43)CC2)c([N+](=O)[O-])c1 |  | 
11 | 14% | inactive | O=C(Oc1ccc([N+](=O)[O-])cc1[N+](=O)[O-])N1CCC(=C2c3ccc(Cl)cc3CCc3cccnc32)CC1 |  | 

Row | Structure (SMILES) | inhibition [1] | inhibition [3] | IC50 [2] | also measured
12 | O=C(N1CCC(=C2c3ccc(Cl)cc3CCc3cccnc32)CC1)n1nnc2ncccc21 | 30% |  | 98 nM | 
13 | O=C(OC(C(F)(F)F)C(F)(F)F)N1CCC(=C2c3ccc(Cl)cc3CCc3cccnc32)CC1 | 15% |  | 645 nM | 
14 | O=C(ON1C(=O)CCC1=O)N1CCC(=C2c3ccc(Cl)cc3CCc3cccnc32)CC1 | 12% |  | 2570 nM | 
15 | O=C(N1CCC(=C2c3ccc(Cl)cc3CCc3cccnc32)CC1)n1nnc2ccccc21 | 22% |  | 208 nM | 

Source: ChEMBL document CHEMBL3400077 (Bioorg Med Chem Lett, 2015)
